Results on 17 molecules are retold here after ChEMBL document CHEMBL1142504, “Influence of 6- or 8-substitution on the antiviral activity of 3-arylalkylthiomethylimidazo[1,2-a]pyridine against human cytomegalovirus (CMV) and varicella-zoster virus (VZV): part II” (Bioorg Med Chem, 2008).

≈ marks a conversion by molar mass, not a printed value.

Data set [1] has as its system Human alphaherpesvirus 3. The data set is described as follows: Antiviral activity against thymidine kinase expressing Varicella-Zoster virus Oka in HEL cells assessed as inhibition of viral cytopathicity. The format is functional, organism-based. The following applies: Human alphaherpesvirus 3, Oka. The gist of the method:
(§1)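 VZV input was 20 PFU per HEL cell culture. Cultures were incubated with test compound for 5 days at 37 °C under 5% CO2, then fixed and stained. Viral plaque formation was counted against the untreated control to give the EC50.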
For orientation: Protection from cytopathic effect is a common read-out in antiviral testing.

In data set [2] the test system is Human alphaherpesvirus 3. Briefly: Antiviral activity against thymidine kinase deficient Varicella-Zoster virus 07/1 in HEL cells assessed as inhibition of viral cytopathicity. The format is functional, organism-based. The settings on record: Human alphaherpesvirus 3, HEL. A digest of the protocol:
as §1

Data set [3] can be described thus: Cytotoxicity against HEL cells assessed as morphological alteration after 3 days. The settings on record: human. The class given is cell-based. The gist of the method:
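HEL cell cultures were examined by microscope. Cytotoxicity was recorded as the minimum cytotoxic concentration (MCC), meaning the lowest compound concentration that caused a detectable alteration of cell morphology.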

Data set [4] concerns Human betaherpesvirus 5. Briefly: Antiviral activity against human cytomegalovirus Davis in HEL cells assessed as inhibition of viral cytopathicity. The following applies: Human betaherpesvirus 5, Davis. The class given is functional, organism-based. The gist of the method:
(§2)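 Confluent HEL cell cultures were inoculated with 100 PFU of HCMV. After 2 h adsorption, residual virus was removed and cells were incubated with varying concentrations of test compound. Viral cytopathicity was scored when it reached completion in the untreated virus-infected controls, and the EC50 was taken from this read-out.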

A short description of data set [5]: Cytotoxicity against HEL cells assessed as reduction of growth after 3 days. The class given is cell-based. The following applies: human. The gist of the method: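 HEL cell suspensions were added to wells holding varying concentrations of test compound. Plates were incubated 3 days at 37 °C in a humidified CO2 incubator, and viable cells were counted with a Coulter Counter. CC50 is the concentration that reduced viable cell number by 50%.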

For data set [6], the system named is Human betaherpesvirus 5. The data set is described as follows: Antiviral activity against human cytomegalovirus AD169 in HEL cells assessed as inhibition of viral cytopathicity. The format is functional, organism-based. The following applies: Human betaherpesvirus 5, AD169, HEL. The gist of the method: as §2

Broadly, the EC50 is the concentration needed to bring the measured effect to its halfway point. Broadly, the CC50 is the concentration at which the toxic effect on the cells reaches its halfway point. As to `Cc1cc(-c2ccoc2)cn2c(CSCCc3ccccc3)cnc12`, the EC50 was 2.4 µg/mL (≈ 6.89 µM) in data set [1], over 0.8 µg/mL in data set [2], 0.27 µg/mL (≈ 0.775 µM) in data set [4] and over 0.8 µg/mL in data set [6]. Moreover, in data set [3], the MCC at 72 h was over 4 µg/mL. In data set [5], the CC50 at 72 h worked out at 12 µg/mL (≈ 34.4 µM).
Take `Cc1cc(N2CCN(C)CC2)cn2c(CSCCc3ccccc3)cnc12`: the EC50 is over 4 µg/mL in data set [1], over 4 µg/mL in data set [2], over 4 µg/mL in data set [4] and over 20 µg/mL in data set [6]. The MCC at 72 h in data set [3] is 20 µg/mL. Besides, in data set [5], the CC50 at 72 h was determined as 32 µg/mL (≈ 84.1 µM).
As to `Cc1cc(-n2cccc2)cn2c(CSCCc3ccccc3)cnc12`, the EC50 in data set [1] was over 4 µg/mL; in data set [2] it was over 0.8 µg/mL; in data set [4] it was 1.3 µg/mL (≈ 3.74 µM); in data set [6], over 0.8 µg/mL. The MCC at 72 h in data set [3] was at least 4 µg/mL. Further, in data set [5], the CC50 at 72 h was found to be 11 µg/mL (≈ 31.7 µM).
For `Cc1cc(-n2cccc2)cn2c(CSCc3ccccc3)cnc12`, the EC50 in data set [1] was over 4 µg/mL; in data set [2] it was 2.1 µg/mL (≈ 6.3 µM); in data set [4], 1.3 µg/mL (≈ 3.9 µM); in data set [6], 1.6 µg/mL (≈ 4.8 µM). The MCC at 72 h in data set [3] was 20 µg/mL. Besides, the CC50 at 72 h in data set [5] stood at 17 µg/mL (≈ 51 µM).
Regarding `Cc1cc(-n2cccc2)c2ncc(CSCCc3ccccc3)n2c1`, the EC50 in data set [1] is over 20 µg/mL; in data set [2] it was over 20 µg/mL; in data set [4], 1.8 µg/mL (≈ 5.18 µM); in data set [6] it was 1.8 µg/mL (≈ 5.18 µM). Further, in data set [3], the MCC at 72 h turned out to be 100 µg/mL. In data set [5], the CC50 at 72 h was 26 µg/mL (≈ 74.8 µM).
As to `Cc1cc(N2CCCC2)c2ncc(CSCc3ccccc3)n2c1`, the 50% effective concentration (EC50) in data set [1] is 17.7 µg/mL (≈ 52.4 µM); in data set [2], over 4 µg/mL; in data set [4], 5.2 µg/mL (≈ 15.4 µM); in data set [6], 10 µg/mL (≈ 29.6 µM). The MCC at 72 h in data set [3] is at least 20 µg/mL. The CC50 at 72 h in data set [5] is 52 µg/mL (≈ 154 µM).
As to `Cc1cc(N2CCCC2=O)c2ncc(CSCCc3ccccc3)n2c1`, the EC50 in data set [1], in data set [2], in data set [4] and in data set [6] was over 4 µg/mL each time. Besides, the MCC at 72 h in data set [3] was found to be 20 µg/mL. Moreover, the CC50 at 72 h in data set [5] is 25 µg/mL (≈ 68.4 µM).
Consider `Cc1cc(Sc2ccc(Cl)cc2)cn2c(CSCCc3ccccc3)cnc12`, for which the EC50 in data set [1], in data set [2], in data set [4] and in data set [6] was over 4 µg/mL each time. In addition, in data set [3], the MCC at 72 h was determined as 20 µg/mL. The CC50 at 72 h in data set [5] worked out at 14 µg/mL (≈ 32.9 µM).
For `Cc1cc(-n2ccc3ccccc32)cn2c(CSCCc3ccccc3)cnc12`, the EC50 is over 20 µg/mL in data set [1], over 4 µg/mL in data set [2], 1.8 µg/mL (≈ 4.53 µM) in data set [4] and over 4 µg/mL in data set [6]. Besides, the MCC at 72 h in data set [3] is over 20 µg/mL. Moreover, the CC50 at 72 h in data set [5] was determined as 18 µg/mL (≈ 45.3 µM).
As to `Cc1cc(Sc2ccc(O)cc2)cn2c(CSCCc3ccccc3)cnc12`, the EC50 was over 0.8 µg/mL in data set [1], over 0.8 µg/mL in data set [2], 0.8 µg/mL (≈ 1.97 µM) in data set [4] and over 0.8 µg/mL in data set [6]. In data set [3], the MCC at 72 h came out at 4 µg/mL. Moreover, the 50% cytotoxic concentration (CC50) at 72 h in data set [5] was determined as 100 µg/mL (≈ 246 µM).
Turning to `Cc1cc(N2CCCC2)cn2c(CSCCc3ccccc3)cnc12`, the EC50 in data set [1] is over 4 µg/mL; in data set [2], over 4 µg/mL; in data set [4], 2 µg/mL (≈ 5.69 µM); in data set [6], 4 µg/mL (≈ 11.4 µM). The MCC at 72 h in data set [3] was 20 µg/mL. Further, the CC50 at 72 h in data set [5] amounted to 12 µg/mL (≈ 34.1 µM).
With `Cc1cc(N2CCCC2=O)cn2c(CSCCc3ccccc3)cnc12`, the EC50 was over 100 µg/mL in data set [1], over 20 µg/mL in data set [2], over 20 µg/mL in data set [4] and over 20 µg/mL in data set [6]. The MCC at 72 h in data set [3] was over 100 µg/mL. The CC50 at 72 h in data set [5] was 89 µg/mL (≈ 244 µM).
Regarding `Cc1cc(-c2ccco2)cn2c(CSCCc3ccccc3)cnc12`, the EC50 was over 4 µg/mL in data set [1], over 0.8 µg/mL in data set [2], over 0.8 µg/mL in data set [4] and over 0.8 µg/mL in data set [6]. The MCC at 72 h in data set [3] was over 4 µg/mL. Further, the CC50 at 72 h in data set [5] amounted to 40 µg/mL (≈ 115 µM).
Regarding `Cc1cc(-c2ccc(C=O)cc2)cn2c(CSCCc3ccccc3)cnc12`, the MCC at 72 h in data set [3] came to 100 µg/mL. Also, the values for the EC50 in data set [4] and in data set [6] were 6 µg/mL (≈ 15.5 µM) and 12.6 µg/mL (≈ 32.6 µM), respectively. Also, the CC50 at 72 h in data set [5] was found to be 9.4 µg/mL (≈ 24.3 µM).
For the molecule `Nc1nc2c(ncn2COCCO)c(=O)[nH]1` [ACYCLOVIR], the EC50 was 0.24 µg/mL (≈ 1.07 µM) in data set [1] and 13 µg/mL (≈ 57.7 µM) in data set [2]. Also, in data set [3], the MCC at 72 h was over 400 µg/mL. Further, in data set [5], the CC50 at 72 h worked out at 137 µg/mL (≈ 608 µM).
The matching figures for `O=c1[nH]c(=O)n([C@H]2C[C@H](O)[C@@H](CO)O2)cc1/C=C/Br` [BRIVUDINE]: 0.0037 µg/mL (≈ 0.0111 µM), over 50 µg/mL, 400 µg/mL and 122 µg/mL (≈ 366 µM).
Take `Nc1ccn(C[C@@H](CO)OCP(=O)(O)O)c(=O)n1` [CIDOFOVIR]: in data set [3], the MCC at 72 h was at least 100 µg/mL.
